Screening results deposited in PubChem BioAssay by several laboratories.
M1 antagonist = antagonists of rat M1 muscarinic receptor; CHO-M1 cells, Fluo-4 calcium, ACh EC80 antagonist mode; hits give low values; 64,000 tested, 3.4% active; B-score at 10 µM; AID 628, 2007;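 active = calcium fluorescence response, raw or row-and-column corrected B-score, differing from the plate sample mean either way at a set confidence level, mostly lower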
SF1 activator = activators of human SF-1, primary screen, cell-based, CHO-K1, Gal4-SF-1 LBD, luciferase luminescence; Steroidogenic factor 1 (Homo sapiens), Q13285; CHO-K1 Gal4-SF-1 LBD luciferase reporter; % increase over DMSO SF-1-specific signal; activation, % at 10 µM; 65,000 tested, 1.9% active; AID 522, 2006;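 active = activation above the mean activation of all tested compounds plus 3 SD, cut at about 50% in these data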
Target sequence (Q13285 whole entry, looked up, the tested form may be a part): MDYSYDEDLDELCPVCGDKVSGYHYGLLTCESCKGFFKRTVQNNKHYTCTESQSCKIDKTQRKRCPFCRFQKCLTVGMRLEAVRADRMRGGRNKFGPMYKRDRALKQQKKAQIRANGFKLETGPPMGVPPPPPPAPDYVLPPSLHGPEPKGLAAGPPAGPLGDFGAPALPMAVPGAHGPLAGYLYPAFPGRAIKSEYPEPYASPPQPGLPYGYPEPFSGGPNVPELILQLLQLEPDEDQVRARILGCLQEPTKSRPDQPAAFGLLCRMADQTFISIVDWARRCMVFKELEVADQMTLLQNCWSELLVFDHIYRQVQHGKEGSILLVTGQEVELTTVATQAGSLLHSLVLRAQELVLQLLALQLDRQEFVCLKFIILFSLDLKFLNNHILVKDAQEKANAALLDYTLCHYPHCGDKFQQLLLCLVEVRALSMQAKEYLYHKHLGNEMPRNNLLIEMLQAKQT
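Assay system: CHO-K1 cells co-transfected with Gal4 DBD–human SF-1 LBD, 5xGal4 luciferase reporter; doses: 10 µM only; incubation: 20 h compound exposure at 37 °C after 1 h cell settling; signal: luciferase light emission; evaluation: percent activation versus DMSO; repeats: one test per compound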
MT1-MMP txn act = MT1-MMP promoter reporter activation – cell-based, luciferase luminescence, primary screen; HT1080 MT1-MMP promoter luciferase reporter, overnight; hits give high values; activation factor at 10 µM; 86,000 tested, 0.16% active;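 active = activation factor of at least 2 for MT1-MMP transcription at 10 µM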
M1 agonist = M1 muscarinic receptor agonists, primary screen, CHO-M1 cells, Fluo-4 calcium, agonist mode | 64,000 tested, 3% active | B-score at 10 µM | Fluo-4 calcium fluorescence; hits give high values | Muscarinic acetylcholine receptor M1;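 active = fluorescence rise, raw or as B-score row- and column-corrected plate score, outside the 99.7% band of its plate's samples, either direction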
RORA act = activators of orphan receptor RORA, primary screen, cell-based, luminescence; 65,000 tested, 1.5% active; activation, % at 10 µM; CHO-K1 Gal4-RORA LBD luciferase reporter; percent increase over mock-subtracted basal signal; AID 560, 2006;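 active = activation above the mean of all tested compounds plus 3 SD, cut at about 49% in these data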;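 also: 0% = DMSO-treated RORA cells and 100% = added signal equal to DMSO minus mock-transfected cells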
Starred values were filed as active, the others as inactive; x = no result shown. Sampled rows, rich in hits. Any-hit rate of the full collection: about 6.3%.

SMILES	M1 antagonist	SF1 activator	MT1-MMP txn act	M1 agonist	RORA act
O=C(O)c1nc2ccccc2nc1C(=O)O	-0.163	57.8*	1.8	-0.509	44.3
COC(=O)C1C(=O)c2c([nH]c(C(=O)OC3CCCC3)c2C)CC1C (configuration not stated)	0.445	56.0*	x	-0.293	49.4*
N#Cc1ccc(C23CC4(C2)[C@H](CN(CC2CCCCC2)[C@@H]4c2ccccc2)C3c2ccc(Cl)nc2)cc1 (some centres not stated)	x	x	1.1	x	x
Cc1c(N=Cc2ccco2)c(=O)n(-c2ccccc2)n1C	x	5.3	1.1	x	-3.0
O=C(CCS(=O)(=O)Cc1ccccc1)Nc1nc2c(s1)CCCC2	0.868	-3.4	1	-2.36	-10.9
Cc1ccnc(NC(=O)c2c(O)c3ccccc3n(C)c2=O)c1	-0.274	76.1*	0.9	0.689	74.5*
c1coc(-c2nc(-c3ccncc3)no2)c1	1.25	50.3*	1.6	0	48.0
O=C(NCCc1ccccc1)c1noc2c1CCCCC2	-1.02	59.8*	1.3	1.91	47.9
CC(OC(=O)c1cccs1)C(=O)NCC1CCCO1 (configuration not stated)	1.2	6.1	x	-0.0708	9.0
CN(C)c1ccc(NC(=O)c2ccc(COc3cccc(Cl)c3)o2)cc1	0.959	42.2	x	0	72.6*
CCn1cc(C(=O)Nc2nnc(C)s2)c(=O)c2cc(F)c(N3CCN(C(=O)c4ccco4)CC3)cc21	x	x	1.3	x	x
COc1ccc2sc(NC(=O)CC(C)C)nc2c1	-0.627	65.5*	1.7	0.244	23.1
Cc1nc2c(cc(Oc3ccc(S(=O)(=O)N4CCOCC4)cn3)c3ccsc32)s1	0.343	53.4*	1.5	0.862	35.2
Cc1noc(C)c1S(=O)(=O)N1CCCCC1	x	x	1.1	x	x
Cc1cccc2cc(CN(Cc3nnnn3Cc3ccco3)C3CCCC3)c3nnnn3c12	2.41*	9.5	1.2	-0.394	11.9
Cc1csc2nc(CSc3nncn3-c3ccccc3)c(Br)n12	-0.0432	21.3	1.1	0.0256	-2.0
CCCCc1ccc(-c2nc(-c3ccncc3)no2)cc1	-0.282	48.3	x	-1.96	59.3*
CCOC(=O)c1ccc(NC(=O)N(CC)CC)cc1	0.0856	62.7*	1.5	-0.0266	43.2
C=CCn1cc(C(=O)NCCCOCC)c(=O)c2cc(S(=O)(=O)N(CC)CC)ccc21	-0.269	4.5	1	-0.321	41.1
Cc1ccc(-c2nc(SCC(=O)NCCN3C(=O)CSC3=O)[nH]c2-c2ccc(C)cc2)cc1	x	x	1.1	x	x
COc1cccc2cc(C(=O)NCc3ccccn3)c(=O)oc12	x	x	2.1*	x	x
CC(C)(C)c1cc(NC(=O)c2cccnc2)no1	-0.136	75.2*	1.7	0	37.1
Clc1cccc2sc(N3CCCC3)nc12	-0.363	50.0*	1.5	0.844	22.4
COCCN(CCOC)C(=O)c1sc2nc(-c3ccccc3)cn2c1C	-1.01	14.4	0.9	0.433	26.0
O=C(Nc1ccccc1)c1ccc(F)c(S(=O)(=O)N2CCOCC2)c1	0.0222	-8.8	1.1	0.466	14.8
SMILES	M1 antagonist	SF1 activator	MT1-MMP txn act	M1 agonist	RORA act
O=C(NCc1ccco1)C1CCN(c2nnc(-n3cccc3)s2)CC1	-0.387	-7.1	1.2	0.46	8.7
Cc1nc(-c2ccccc2)nc2[nH]c(=O)n(-c3ccccc3)c(=O)c12	0.444	35.9	x	-0.0308	60.3*
O=C(Nc1sc2c(c1C(=O)O)CCCC2)c1cccs1	-0.00542	53.9*	1.1	0.333	67.1*
CCOC(=O)c1c(-c2cccs2)csc1NC(C)=O	x	x	1.1	x	x
CCOC(=O)c1cccc(NC(=O)CSc2nnc(COc3ccccc3C)o2)c1	-0.0428	12.5	1	-1.04	-22.6
O=C(Cn1c(=O)oc2ccccc21)NC(=O)NCc1ccco1	-0.0465	1.0	1.1	-0.356	13.2
Cc1cccc(NC(=O)c2ccc(S(=O)(=O)N3CCCCC3)cc2)n1	-2.45	3.8	x	-2.61*	25.6
C=CCSc1nncn1/N=C/c1ccc(OC)cc1	0.0916	83.3*	2*	0.0495	90.8*
Cc1csc2nc(CSc3nc4ccccc4o3)c(Br)n12	-0.523	61.1*	1.5	-1.33	34.4
CCOC(=O)c1[nH]c(C)c(C(=O)Nc2ccccc2C)c1C	0.256	26.1	0.4	0.0427	80.6*
CCOC(=O)CNC(=O)CSc1nc(N)cc(N)n1	0.0935	3.2	1.1	-0.532	-5.8
Cc1ccc(NC(=O)CSc2nc3ccccc3c(=O)n2CCCN2CCCCC2)cc1C	x	x	0.9	x	x
CCc1nnc(NC(=O)C2c3ccccc3Oc3ccccc32)s1	x	x	0.9	x	x
CC(C)(C)c1ccc(-c2nc(C#N)c(NCc3ccncc3)o2)cc1	-0.0731	83.0*	2*	-0.525	59.7*
O=C(Cc1ccccc1I)Nc1ccccc1	x	x	1.1	x	x
O=C(NCCN1C(=O)CSC1=O)c1ccccc1	0.0986	6.5	1.2	-0.194	19.3
COc1ccccc1OCC(=O)NCC1CCCCC1	-0.117	1.0	1.2	0.145	-15.2
N#C/C(Cn1c[n+](NC(=O)Nc2ccccc2)cn1)=N/O	-0.00412	2.6	1.2	-0.385	-4.0
O=S(=O)(c1ccc(Nc2ccc(-c3ccc4c(c3)OCCO4)nn2)cc1)N1CCCC1	x	x	1.9	x	x
Cc1nc(N)sc1C(=O)Nc1ccccc1	x	x	1.3	x	x
Nc1c(Br)cc2oc(-c3ccccc3)nc2c1Br	0.717	75.6*	2*	-0.142	52.3*
Cn1c(SCC(=O)N2CCN(S(=O)(=O)c3ccccc3)CC2)nc2ccccc21	x	x	1.1	x	x
C=CCn1c(-c2ccc(N)cc2)nc2ccccc21	-1.56	56.9*	1.6	1.05	38.0
c1ccc2nc3c(nc2c1)c1ccccc1n3CCN1CCOCC1	-0.292	91.3*	1.2	6.45*	14.1
Cc1nc(NC2=NCN(CCN3CCOCC3)CN2)nc2c(C)cccc12	-0.663	-12.2	1.2	0.516	16.9
Nc1nonc1-c1noc(COc2ccccc2Cl)n1	0.162	68.6*	0.9	0.0683	87.9*
Cc1cc(Br)c2c(c1)=C(c1sc(N3CCCCCC3)nc1O)C(=O)N=2	1.78	50.3*	1.1	1.1	33.9
CCCCCOC(=O)C1=C(C)Nc2nnnn2C1c1ccccc1Cl (configuration not stated)	x	x	0.9	x	x
CC(=O)Nc1nc2n(n1)C(c1ccc(Cl)cc1)C=C(C)N2 (configuration not stated)	1.95*	-0.1	1.1	1.06	-18.8
